The target in series [1] is T1, ATP-dependent translocase ABCB1 (Homo sapiens, UniProt P08183). The series can be described thus: Reversal of P-gp mediated multidrug resistance in human DU145-TxR cells overexpressing P-gp assessed as potentiation of paclitaxel-induced cytotoxicity by measuring fold reduction paclitaxel IC50 at 5 uM after 48 hrs by MTT assay relative to parent compound. In kind it is cell-based. The method, boiled down: (§1)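 DU145TXR cells seeded at 3000 per well, 24 h later treated 48 h with paclitaxel alone or with 3, 5, 7 or 10 μM inhibitor in complete medium (DMSO vehicle). MTT 4 h, formazan dissolved in DMSO, A570 read, background subtracted, viability relative to DMSO. IC50 by four-parameter nonlinear fit; eight replicates, at least two experiments. Fold values compare paclitaxel alone or with parent inhibitor.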

The target in series [2] is T1, ATP-dependent translocase ABCB1. The series can be described thus: Inhibition of P-gp overexpressed in human DU145-TxR cells assessed as increase in intracellular compound accumulation after 2.5 hrs in presence of tariquidar by LC-MS/MS analysis. In kind it is cell-based. The essentials:
(§2)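 P-gp-overexpressing DU145TXR cells exposed to test compounds with or without tariquidar. Intracellular compound measured by LC–MS/MS, with daunorubicin as a transported-substrate control. Ratio is accumulation with tariquidar divided by accumulation without.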

The target in series [3] is P-glycoprotein 1 Abcb1a (Mus musculus). Briefly: Inhibition of spin-labelled adenine nucleotide interaction with mouse MDR3 P-gp expressed in Escherichia coli BL21 (DE3) assessed as apparent dissociation constant by ESR analysis (reference value: 36.5 +/- 3.6 uM).
Series [4] deals with T1, ATP-dependent translocase ABCB1. The series can be described thus: Reversal of P-gp mediated multidrug resistance in human DU145-TxR cells overexpressing P-gp assessed as potentiation of paclitaxel-induced cytotoxicity by measuring fold reduction paclitaxel IC50 at 7 uM after 48 hrs by MTT assay relative to paclitaxel alone. In kind it is cell-based. The method, boiled down:
as §1
Background: Tetrazolium dyes change colour on reduction, which living cells bring about.

Series [5] has the same target. The series can be described thus: Reversal of P-gp mediated multidrug resistance in human DU145-TxR cells overexpressing P-gp assessed as potentiation of paclitaxel-induced cytotoxicity by measuring fold reduction paclitaxel IC50 at 5 uM after 48 hrs by MTT assay relative to paclitaxel alone. In kind it is cell-based. The method, boiled down: as §1
Series [6] shares this target. Briefly: Inhibition of P-gp overexpressed in human DU145-TxR cells assessed as increase in cellular accumulation of calcein AM at 2 uM preincubated for 6 hrs followed by calcein AM addition by fluorescence imaging analysis. It is filed as cell-based. The essentials:
(§3)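 Confluent DU145TXR monolayers in phenol red-free RPMI 1640 given 2 μM inhibitor (DMSO vehicle) and 1 μg mL−1 calcein AM, either added together or after a 6 h inhibitor-only preincubation at 37 °C. Calcein fluorescence (ex 485 / em 535 nm) read over 60 min at 20 min intervals. Six replicates, at least two independent experiments.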

Series [7] deals with T2, P-glycoprotein (ABCB1, MDR1) ATPase (Homo sapiens, UniProt P08183). The series can be described thus: Effect on basal ATPase hydrolysis of recombinant human MDR1 expressed in Pichia pastoris measured after 30 mins in presence of NADH by coupled enzyme assay (reference value: 100 +/- 5 %). As to conditions: recombinant human MDR1 (P-gp) expressed in Pichia pastoris, read-out: Activity; call rule not given here. On the set-up: scale not given: the % may be the effect or the level left.

Series [8] concerns the target T1, ATP-dependent translocase ABCB1. The series can be described thus: Ratio of inhibition of P-gp overexpressed in human DU145-TxR cells assessed as increase in intracellular compound accumulation after 2.5 hrs in presence of tariquidar by LC-MS/MS analysis to Inhibition of P-gp overexpressed in human DU145-TxR cells assessed as decrease in intracellular compound accumulation after 2.5 hrs in absence of tariquidar by LC-MS/MS analysis. It is filed as cell-based. The essentials:
as §2

Series [9] has the same target. Briefly: Reversal of P-gp mediated multidrug resistance in human DU145-TxR cells overexpressing P-gp assessed as potentiation of paclitaxel-induced cytotoxicity by measuring fold reduction paclitaxel IC50 at 10 uM after 48 hrs by MTT assay relative to parent compound. In kind it is cell-based. The essentials:
as §1

Series [10] shares this target. Briefly: Reversal of P-gp mediated multidrug resistance in human DU145-TxR cells overexpressing P-gp assessed as potentiation of paclitaxel-induced cytotoxicity by measuring fold reduction paclitaxel IC50 at 3 uM after 48 hrs by MTT assay relative to parent compound. In kind it is cell-based. The method, boiled down: as §1
In series [11] the target is T3, P-glycoprotein (ABCB1, mouse MDR3) ATPase (Mus musculus, UniProt P21447). Briefly: Stimulation of basal ATPase hydrolysis in recombinant mouse MDR3 expressed in Pichia pastoris measured after 30 mins in presence of NADH by coupled enzyme assay (reference value: 100 +/- 7 %). On the set-up: scale not given: the % may be the effect or the level left. As to conditions: recombinant mouse MDR3 (P-gp) expressed in Pichia pastoris, read-out: Activity.

Series [12] addresses T1, ATP-dependent translocase ABCB1. The series can be described thus: Reversal of P-gp mediated multidrug resistance in human DU145-TxR cells overexpressing P-gp assessed as potentiation of paclitaxel-induced cytotoxicity by measuring fold reduction paclitaxel IC50 at 3 uM after 48 hrs by MTT assay relative to paclitaxel alone. It is filed as cell-based. The essentials: as §1

The target is the same in series [13]. The series can be described thus: Inhibition of P-gp overexpressed in human DU145-TxR cells assessed as increase in cellular accumulation of calcein AM at 2 uM pretreated followed by calcein AM addition by fluorescence imaging analysis. In kind it is cell-based. The essentials: as §3
The target is the same in series [14]. The series can be described thus: Reversal of P-gp mediated multidrug resistance in human DU145-TxR cells overexpressing P-gp assessed as potentiation of paclitaxel-induced cytotoxicity by measuring fold reduction paclitaxel IC50 at 7 uM after 48 hrs by MTT assay relative to parent compound. In kind it is cell-based. The method, boiled down: as §1
For series [15] the target is unchanged. Briefly: Reversal of P-gp mediated multidrug resistance in human DU145-TxR cells overexpressing P-gp assessed as potentiation of paclitaxel-induced cytotoxicity by measuring fold reduction paclitaxel IC50 at 10 uM after 48 hrs by MTT assay relative to paclitaxel alone. It is filed as cell-based. The method, boiled down:
as §1

Series [16] concerns the target T2, P-glycoprotein (ABCB1, MDR1) ATPase. Briefly: Inhibition of verampil-stimulated ATPase hydrolysis in recombinant human MDR1 expressed in Pichia pastoris measured after 30 mins in presence of NADH by coupled enzyme assay (reference value: 100 +/- 6 %). On the set-up: scale not given: the % may be the effect or the level left. The note with it: recombinant human MDR1 (P-gp) expressed in Pichia pastoris.

Series [17] relates to P-glycoprotein 1 Abcb1a (Mus musculus). Briefly: Inhibition of 2',3'-(2,2,5,5,-tetramethyl-3-pyrroline-l-oxyl-3-carboxylic acid ester)ATP interaction with mouse MDR3 P-gp expressed in Escherichia coli BL21 (DE3) assessed as reduction in ATP binding from 2 to 1 of nucleotide to mol of protein by ESR analysis (reference value: 1.8 +/- 0.1).
Series [18] has as its target T3, P-glycoprotein (ABCB1, mouse MDR3) ATPase. Briefly: Effect on verampil-mediated ATPase hydrolysis of recombinant mouse MDR3 expressed in Pichia pastoris measured after 30 mins in presence of NADH by coupled enzyme assay (reference value: 100 +/- 8 %). On the set-up: scale not given: the % may be the effect or the level left. The note with it: recombinant mouse MDR3 (P-gp) expressed in Pichia pastoris, read-out: Activity.

Series [19] has as its target T2, P-glycoprotein (ABCB1, MDR1) ATPase. Briefly: Basal ATPase hydrolysis in recombinant human MDR1 expressed in Pichia pastoris measured after 30 mins in presence of NADH by coupled enzyme assay (reference value: 100 +/- 5 %). On the set-up: scale not given: the % may be the effect or the level left. The note with it: recombinant human MDR1 (P-gp) expressed in Pichia pastoris.

Series [20] addresses T3, P-glycoprotein (ABCB1, mouse MDR3) ATPase. Briefly: Basal ATPase hydrolysis in recombinant mouse MDR3 expressed in Pichia pastoris measured after 30 mins in presence of NADH by coupled enzyme assay (reference value: 100 +/- 7 %). On the set-up: scale not given: the % may be the effect or the level left. As to conditions: recombinant mouse MDR3 (P-gp) expressed in Pichia pastoris.

Series [21] has the same target. The series can be described thus: Stimulation of verampil-mediated ATPase hydrolysis in recombinant mouse MDR3 expressed in Pichia pastoris measured after 30 mins in presence of NADH by coupled enzyme assay (reference value: 100 +/- 8 %). On the set-up: scale not given: the % may be the effect or the level left. As to conditions: recombinant mouse MDR3 (P-gp) expressed in Pichia pastoris, read-out: Activity.

For series [22], the target named is T1, ATP-dependent translocase ABCB1. The series can be described thus: Inhibition of P-gp overexpressed in human DU145-TxR cells assessed as decrease in intracellular compound accumulation after 2.5 hrs in absence of tariquidar by LC-MS/MS analysis. In kind it is cell-based. The essentials:
as §2

For series [23], the target named is T3, P-glycoprotein (ABCB1, mouse MDR3) ATPase. Briefly: Inhibition of verampil-stimulated ATPase hydrolysis in recombinant mouse MDR3 expressed in Pichia pastoris measured after 30 mins in presence of NADH by coupled enzyme assay (reference value: 100 +/- 8 %). The note with it: recombinant mouse MDR3 (P-gp) expressed in Pichia pastoris. On the set-up: scale not given: the % may be the effect or the level left.

These results are taken from ChEMBL document CHEMBL4354820, “Optimizing Targeted Inhibitors of P-Glycoprotein Using Computational and Structure-Guided Approaches” (J Med Chem, 2019).

The structures appear in SMILES notation.

T3 sequence (P21447 whole entry): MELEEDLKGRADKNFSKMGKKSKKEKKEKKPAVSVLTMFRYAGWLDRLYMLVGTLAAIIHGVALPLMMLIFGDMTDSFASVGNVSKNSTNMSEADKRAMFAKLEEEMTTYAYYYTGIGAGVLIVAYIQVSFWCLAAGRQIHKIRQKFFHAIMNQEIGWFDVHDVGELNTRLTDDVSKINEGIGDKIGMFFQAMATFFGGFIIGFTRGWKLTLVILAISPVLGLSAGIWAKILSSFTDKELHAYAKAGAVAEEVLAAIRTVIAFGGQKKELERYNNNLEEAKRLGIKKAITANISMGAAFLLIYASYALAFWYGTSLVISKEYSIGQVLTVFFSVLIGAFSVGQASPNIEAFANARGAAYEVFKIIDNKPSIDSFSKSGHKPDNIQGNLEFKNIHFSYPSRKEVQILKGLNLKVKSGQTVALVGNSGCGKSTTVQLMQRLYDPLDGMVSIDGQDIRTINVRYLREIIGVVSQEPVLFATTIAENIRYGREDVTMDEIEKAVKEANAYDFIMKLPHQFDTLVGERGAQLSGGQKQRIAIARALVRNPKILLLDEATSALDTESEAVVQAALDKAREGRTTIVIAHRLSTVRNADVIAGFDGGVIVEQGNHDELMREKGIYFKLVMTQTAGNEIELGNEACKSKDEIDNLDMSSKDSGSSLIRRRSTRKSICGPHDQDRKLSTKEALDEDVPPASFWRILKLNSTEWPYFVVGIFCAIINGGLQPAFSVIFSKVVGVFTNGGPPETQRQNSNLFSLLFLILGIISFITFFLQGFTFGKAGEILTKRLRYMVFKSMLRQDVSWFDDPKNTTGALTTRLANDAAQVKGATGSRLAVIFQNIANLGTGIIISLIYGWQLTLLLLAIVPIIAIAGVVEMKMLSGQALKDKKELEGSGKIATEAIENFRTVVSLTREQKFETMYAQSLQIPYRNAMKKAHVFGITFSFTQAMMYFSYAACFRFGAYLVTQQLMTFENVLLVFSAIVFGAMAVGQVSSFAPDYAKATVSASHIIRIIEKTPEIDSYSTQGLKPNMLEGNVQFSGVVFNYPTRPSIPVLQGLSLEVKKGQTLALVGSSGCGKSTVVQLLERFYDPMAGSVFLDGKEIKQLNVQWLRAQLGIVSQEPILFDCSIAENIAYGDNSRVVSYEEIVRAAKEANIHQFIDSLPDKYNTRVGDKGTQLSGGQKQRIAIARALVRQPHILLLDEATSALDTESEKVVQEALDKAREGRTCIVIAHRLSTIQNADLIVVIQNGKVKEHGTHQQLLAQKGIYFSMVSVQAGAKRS
T2 sequence (P08183 whole entry): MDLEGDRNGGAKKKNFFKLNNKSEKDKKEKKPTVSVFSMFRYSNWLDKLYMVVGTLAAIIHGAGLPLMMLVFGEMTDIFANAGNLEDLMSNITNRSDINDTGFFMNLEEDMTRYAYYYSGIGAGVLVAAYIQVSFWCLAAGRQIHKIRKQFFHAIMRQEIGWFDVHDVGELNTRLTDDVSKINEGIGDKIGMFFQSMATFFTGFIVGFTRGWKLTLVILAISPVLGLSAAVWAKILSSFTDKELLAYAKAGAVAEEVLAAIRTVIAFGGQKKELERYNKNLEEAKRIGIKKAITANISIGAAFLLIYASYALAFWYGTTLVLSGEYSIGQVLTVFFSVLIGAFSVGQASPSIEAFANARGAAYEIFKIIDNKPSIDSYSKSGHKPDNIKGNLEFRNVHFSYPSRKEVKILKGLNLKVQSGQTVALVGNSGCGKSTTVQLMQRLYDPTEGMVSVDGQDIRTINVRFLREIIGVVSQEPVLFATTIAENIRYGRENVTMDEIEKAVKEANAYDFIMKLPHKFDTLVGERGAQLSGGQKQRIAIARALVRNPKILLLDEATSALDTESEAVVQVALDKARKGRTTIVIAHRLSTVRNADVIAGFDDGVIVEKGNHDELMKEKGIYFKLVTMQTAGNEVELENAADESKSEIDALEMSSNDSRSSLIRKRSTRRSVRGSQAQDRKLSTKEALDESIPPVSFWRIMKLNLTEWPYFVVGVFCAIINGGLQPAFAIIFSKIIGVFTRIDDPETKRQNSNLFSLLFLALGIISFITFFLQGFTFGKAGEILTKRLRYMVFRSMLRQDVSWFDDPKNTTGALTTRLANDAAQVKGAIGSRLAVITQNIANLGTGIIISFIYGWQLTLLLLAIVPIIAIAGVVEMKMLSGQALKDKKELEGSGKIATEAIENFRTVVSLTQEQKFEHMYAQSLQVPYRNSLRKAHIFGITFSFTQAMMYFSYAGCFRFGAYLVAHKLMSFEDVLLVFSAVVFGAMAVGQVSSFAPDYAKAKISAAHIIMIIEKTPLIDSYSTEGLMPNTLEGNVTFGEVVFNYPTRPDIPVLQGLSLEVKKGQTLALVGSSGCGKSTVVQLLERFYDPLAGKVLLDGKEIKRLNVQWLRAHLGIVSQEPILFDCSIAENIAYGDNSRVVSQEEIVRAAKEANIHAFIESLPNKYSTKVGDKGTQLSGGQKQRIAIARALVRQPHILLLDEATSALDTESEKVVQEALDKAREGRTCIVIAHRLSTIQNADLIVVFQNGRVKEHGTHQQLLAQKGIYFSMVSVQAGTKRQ
T1 sequence (P08183 whole entry): as above

Regarding `Cc1cc(C)c(-c2cc(NC(=O)CSCC(=O)Nc3ccc4ncsc4c3)n(-c3ccccc3)n2)cc1C`, the fold change (FC) in [1] was found to be 34; in [4], 731; in series [5], 372; in series [9], 27; in series [10], 3.7; in series [12], 12. Moreover, the “fold change (FC)” value was 20 in [14] and 2118 in series [15]. In addition, the “inhibition (INH)” value in [2], in series [6] and in [13] was “Active” each time. The Kd in [3] amounted to 25.6 µM. Also, the Activity at 0.5 h in series [7] was 84%; in [11], 355%; in [16] it was 59%; in series [18] it was 123%. For the same molecule, the Ratio in series [8] is 1.2. For the same molecule, the Activity in [17] is given as 1.9.

Take `Cc1cc(C)c(-c2cc(NC(=O)CSCC(=O)Nc3ccc4ccccc4c3)n(-c3ccccc3)n2)cc1C`: the “fold change (FC)” value worked out at 4.2 in series [1]; 303 in series [4]; 46 in series [5]; 11 in series [9]; 4.1 in series [10]; 14 in [12]. Also, the entries for the “fold change (FC)” value in series [14] and in series [15] were 8.4 and 1060, respectively. For the same molecule, in series [3], the Kd is 22.2 µM. For the same molecule, the Activity at 0.5 h in series [19] was determined as 70%; in [20], 70%; in series [16] it was 40%; in series [21], 141%. Moreover, the “inhibition (INH)” value in series [6] and in [13] was “Active” each time. For the same molecule, the Ratio in series [8] was found to be 0.9. The Activity in [17] worked out at 1.6.

For the molecule `Cc1cc(C)c(-c2cc(NC(=O)CSCC(=O)NC34CC5CC(CC(C5)C3)C4)n(-c3ccccc3)n2)cc1C`, the “fold change (FC)” value is recorded as 1.8 in series [1]; 101 in series [4]; 19 in series [5]; 1.6 in series [9]; 2.7 in series [10]; 9.2 in series [12]. In addition, the “fold change (FC)” value amounted to 2.8 in [14] and 163 in series [15]. For the same molecule, the “inhibition (INH)” value is reported as “Not Active” in series [2], “Not Active” in series [22], “Active” in [6] and “Not Active” in [13]. Besides, the Kd in series [3] was 22.9 µM. For the same molecule, the Activity at 0.5 h worked out at 74% in series [19], 78% in [20], 41% in series [23] and 63% in series [16]. The Ratio in series [8] came out at 1. In addition, in series [17], the Activity came out at 1.3.

With `Cc1cc(C)c(-c2cc(NC(=O)CSc3cccc(NC(=O)c4cncc(Br)c4)c3)n(-c3ccccc3)n2)cc1C`, the “fold change (FC)” value in [1] came to 9.7; in series [4] it was 236; in series [5] it was 106; in series [9] it was 3.5; in [10] it was 11; in series [12] it was 38. In addition, the results for the “fold change (FC)” value in [14] and in [15] were 6.6 and 353, respectively. The Kd in series [3] was determined as 22.8 µM. For the same molecule, the Activity at 0.5 h in series [19] amounted to 72%; in series [23] it was 62%; in series [11] it was 150%; in series [16] it was 27%. Besides, the “inhibition (INH)” value in series [6] and in [13] was “Active” throughout. In addition, the Ratio in [8] was 1.1. In addition, the Activity in [17] was determined as 1.7.

For `Cc1cc(C)c(-c2cc(NC(=O)CSCC(=O)NC(c3ccccc3)c3ccccc3)n(-c3ccccc3)n2)cc1C`, the “fold change (FC)” value in [1] was 3.5; in series [4], 133; in [5], 38; in series [9] it was 1.9; in series [10] it was 3.9; in [12], 13. In addition, the “fold change (FC)” value in [14] turned out to be 3.7; in series [15], 193. Further, the “inhibition (INH)” value in [2] is listed as “Not Active”; in series [22] it was “Not Active”; in series [6], “Active”; in [13], “Not Active”. The Kd in [3] came out at 21.6 µM. For the same molecule, the Activity at 0.5 h in series [19] came out at 76%; in series [11], 148%; in series [16] it was 54%; in [21] it was 116%. Moreover, the Ratio in [8] is 1.2. Besides, the Activity in [17] came to 1.6.
